A short description of this data set: Rat pharmacokinetics. The conditions noted are these: Sprague-Dawley, plasma; for clearance: iv, 1 mg/kg. The class given is in vivo, Sprague-Dawley rats. A digest of the protocol: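 Sprague-Dawley rats (n = 3) received the test compound intravenously at 1 mg/kg; a separate oral gavage arm used 2 mg/kg. Blood was sampled at 5, 15, 30 min and 1, 2, 4, 6, 8 h into EDTA tubes and centrifuged to plasma. Plasma proteins were precipitated with acetonitrile and drug was quantified by LC-MS/MS. CL and t1/2 came from noncompartmental analysis.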

As a reminder, the half-life is the time in which the quantity being followed falls by half. A lower half-life goes with rapid decline. By clearance is commonly meant the volume of plasma or blood freed of the substance per unit of time. Lower therefore signals inefficient removal. On to `Cc1nc(C)n(-c2ccc(Nc3cc(-c4ccn(C)n4)c(Cl)cn3)cc2)n1` [Compound 15], for which the half-life was 1.3 h and the clearance was determined as 9 mL/min/kg.
The corresponding values for `Cn1ccc(-c2cc(Nc3ccc(-n4cnc(N5CCOCC5)n4)cc3)ncc2Cl)n1` [Compound 16] are 6.5 h and 0.9 mL/min/kg.
The corresponding values for `Cc1ccc(-c2ncn(-c3ccc(Nc4cc(-c5ccn(C)n5)c(F)cn4)cc3)n2)cn1` [Compound 20] are 2.3 h and 4.2 mL/min/kg.
For `Cn1ccc(-c2cc(Nc3ccc(-n4cnc(-c5ccccn5)n4)cc3)ncc2F)n1` [Compound 21] the same measures were 3.4 h and 4 mL/min/kg.
For the compound `Cc1nc(C)n(-c2ccc(Nc3cc(-c4nn(C)cc4-c4ccc(F)cc4)ccn3)cc2)n1` [Compound 37], the half-life was 1.5 h and the clearance was determined as 6.4 mL/min/kg.

The values above are taken from article PMC3081976 (Bioorganic & medicinal chemistry letters, 2010).
